Values after ≈ are worked out from the molar mass of the structure shown.
Tests used:
Enterobacter cloacae = experiment: In vitro antibacterial activity was tested for Enterobacter cloacae HA2646; assay type: functional
Staphylococcus aureus [1] = experiment: In vitro antibacterial activity was tested for Staphylococcus aureus H228; assay type: functional
Procedure, shortened: (§1)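 Microtitration (microdilution) MIC determination in μg/mL against a panel of Gram-positive, Gram-negative and anaerobic organisms. Values come from duplicate or triplicate experiments and are stated accurate to ±50%.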

Providencia rettgeri = experiment: In vitro antibacterial activity was tested for Providencia rettgeri H1771; assay type: functional; procedure, shortened: as §1
V79 [2] = experiment: (§2) Clonogenic cytotoxicity against Chinese hamster V-79 cells; assay type: functional, cell-based; conditions: Cricetulus griseus
Procedure, shortened: (§3)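 Chinese hamster V-79 cells grown overnight, then exposed to drug 3 h at 37 °C; drug medium replaced with fresh medium, cells incubated 5 days and scored for colony formation. IC50 (μg/mL) taken as concentration inhibiting colony formation by 50% versus control.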

Enterococcus faecalis = experiment: In vitro antibacterial activity was tested for Streptococcus faecalis MGH-2; assay type: functional; procedure, shortened: as §1
Escherichia coli [3] = experiment: In vitro antibacterial activity was tested for Escherichia coli Vogel; assay type: functional; procedure, shortened: as §1
Staphylococcus aureus [4] = experiment: In vitro antibacterial activity was tested for Staphylococcus aureus UC-76; assay type: functional; procedure, shortened: as §1
Klebsiella pneumoniae = experiment: In vitro antibacterial activity was tested for Klebsiella pneumoniae MGH-2; assay type: functional; procedure, shortened: as §1
Streptococcus pyogenes = experiment: In vitro antibacterial activity was tested for Streptococcus pyogenes C203; assay type: functional; procedure, shortened: as §1
Escherichia coli [5] = experiment: In vitro antibacterial activity was tested for Escherichia coli H560; assay type: functional; procedure, shortened: as §1
Pseudomonas aeruginosa = experiment: In vitro antibacterial activity was tested for Pseudomonas aeruginosa UI-18; assay type: functional; procedure, shortened: as §1
Streptococcus pneumoniae = experiment: In vitro antibacterial activity was tested for Streptococcus pneumoniae SV-1; assay type: functional; procedure, shortened: as §1
Mus musculus [6] = species: Mus musculus; experiment: (§4) Phototoxic skin reaction in depilated female CD-1 mice; assay type: functional
Procedure, shortened: (§5)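 Female CD-1 mice, depilated, given a single oral or subcutaneous dose. UVA (320–400 nm) exposure for 3 h, starting 1 h post-dose. Initial doses were 30, 100 and 300 mg/kg. PTD50 (dose giving phototoxic skin reaction in 50% of mice) derived by probit method. First day of positive reaction and no-effect dose taken from raw data.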

Clostridioides difficile = experiment: In vitro antibacterial activity was tested for Clostridium diff CD1-1; assay type: functional
Bacteroides fragilis = experiment: In vitro antibacterial activity against Bacteroides fragilis BFA; assay type: functional; procedure, shortened: as §1
[7] = tested on: Peptoniphilus asaccharolyticus; experiment: In vitro antibacterial activity was tested for Pepto asac PA 3-1; assay type: functional; procedure, shortened: as §1
Clostridium perfringens = experiment: In vitro antibacterial activity against Clostridium perfringens CP 3-1; assay type: functional
Mus musculus [8] = species: Mus musculus; experiment: as §4; assay type: toxicity, organism-based; conditions: in vivo; procedure, shortened: as §5
Cutibacterium acnes = experiment: In vitro antibacterial activity was tested for Propion acnes PA5-1; assay type: functional; procedure, shortened: as §1
Mus musculus [9] = species: Mus musculus; experiment: phototoxic skin reaction in depilated female CD-1 mice; assay type: functional
Procedure, shortened: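 Depilated female CD-1 mice given a single oral or subcutaneous dose; UVA (320–400 nm) exposure for 3 h starting 1 h post-dose. Initial doses 30, 100 and 300 mg/kg. PTD50 (dose giving phototoxic skin reaction in 50% of mice) calculated by probit method; first day of positive reaction and no-effect dose also taken from raw data.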

V79 [10] = experiment: as §2; assay type: functional; conditions: Cricetulus griseus; procedure, shortened: as §3

Row | SMILES | MIC (Enterobacter cloacae) [µg/mL] | MIC (Staphylococcus aureus [1]) [µg/mL] | MIC (Providencia rettgeri) [µg/mL] | IC50 (V79 [2]) [µg/mL] | MIC (Enterococcus faecalis) [µg/mL] | MIC (Escherichia coli [3]) [µg/mL] | MIC (Staphylococcus aureus [4]) [µg/mL] | MIC (Klebsiella pneumoniae) [µg/mL] | MIC (Streptococcus pyogenes) [µg/mL] | MIC (Escherichia coli [5]) [µg/mL] | MIC (Pseudomonas aeruginosa) [µg/mL] | MIC (Streptococcus pneumoniae) [µg/mL] | No effect dose (Mus musculus [6]) [mg] | MIC (Clostridioides difficile) [µg/mL] | MIC (Bacteroides fragilis) [µg/mL] | MIC [7] [µg/mL] | MIC (Clostridium perfringens) [µg/mL] | PTD50 (Mus musculus [8]) [mg] | MIC (Cutibacterium acnes) [µg/mL] | further results
1 | NCC1CCCN(c2c(F)c(N)c3c(=O)c(C(=O)O)cn(C4CC4)c3c2F)C1 (stereo not drawn) | 0.05 (≈ 0.127 µM) | 0.025 (≈ 0.0637 µM) | 0.2 (≈ 0.51 µM) | 38 (≈ 96.8 µM) | 0.013 (≈ 0.0331 µM) | 0.05 (≈ 0.127 µM) | 0.003 (≈ 0.00765 µM) | 0.1 (≈ 0.255 µM) | 0.13 (≈ 0.331 µM) | 0.025 (≈ 0.0637 µM) | 0.8 (≈ 2.04 µM) | 0.003 (≈ 0.00765 µM) | – | – | – | – | – | – | – | –
2 | COc1c(N2CCC(N)C2)c(F)cc2c(=O)c(C(=O)O)cn(C3CC3)c12 (stereo not drawn) | 0.025 (≈ 0.0692 µM) | 0.05 (≈ 0.138 µM) | 0.1 (≈ 0.277 µM) | – | 0.05 (≈ 0.138 µM) | 0.025 (≈ 0.0692 µM) | 0.013 (≈ 0.036 µM) | 0.05 (≈ 0.138 µM) | 0.025 (≈ 0.0692 µM) | 0.013 (≈ 0.036 µM) | 0.4 (≈ 1.11 µM) | 0.025 (≈ 0.0692 µM) | 100 | 0.4 (≈ 1.11 µM) | 0.2 (≈ 0.553 µM) | 0.8 (≈ 2.21 µM) | 0.1 (≈ 0.277 µM) | > 100 | 0.4 (≈ 1.11 µM) | –
3 | NC1CCN(c2nc3c(cc2F)c(=O)c(C(=O)O)cn3C2CC2)C1 (stereo not drawn) | – | – | – | – | – | – | – | – | – | – | – | – | – | 6.3 (≈ 19 µM) | 1.6 (≈ 4.81 µM) | 0.8 (≈ 2.41 µM) | 0.1 (≈ 0.301 µM) | > 100 | 0.2 (≈ 0.602 µM) | Photoxic reaction (Mus musculus [9]): 100 mg; MIC (V79 [10]): 98 µg/mL (≈ 295 µM)
4 | COc1c(N2CCCC(CN)C2)c(F)cc2c(=O)c(C(=O)O)cn(C3CC3)c12 (stereo not drawn) | 0.2 (≈ 0.514 µM) | 0.05 (≈ 0.128 µM) | 0.8 (≈ 2.05 µM) | – | 0.05 (≈ 0.128 µM) | 0.2 (≈ 0.514 µM) | 0.006 (≈ 0.0154 µM) | 0.4 (≈ 1.03 µM) | 0.006 (≈ 0.0154 µM) | 0.1 (≈ 0.257 µM) | 3.1 (≈ 7.96 µM) | 0.006 (≈ 0.0154 µM) | – | – | – | – | – | – | – | MIC (V79 [10]): 22 µg/mL (≈ 56.5 µM)
5 | NC1CCN(c2c(F)cc3c(=O)c(C(=O)O)cn(C4CC4)c3c2Cl)C1 (stereo not drawn) [CLINAFLOXACIN] | 0.025 (≈ 0.0683 µM) | 0.05 (≈ 0.137 µM) | 0.025 (≈ 0.0683 µM) | – | 0.05 (≈ 0.137 µM) | 0.013 (≈ 0.0355 µM) | 0.013 (≈ 0.0355 µM) | 0.025 (≈ 0.0683 µM) | 0.05 (≈ 0.137 µM) | 0.006 (≈ 0.0164 µM) | 0.05 (≈ 0.137 µM) | 0.05 (≈ 0.137 µM) | 18 | 0.4 (≈ 1.09 µM) | 0.1 (≈ 0.273 µM) | 0.4 (≈ 1.09 µM) | 0.1 (≈ 0.273 µM) | 23 | 0.2 (≈ 0.547 µM) | –
6 | COc1c(N2CCNC(C)C2)c(F)cc2c(=O)c(C(=O)O)cn(C3CC3)c12 (stereo not drawn) [GATIFLOXACIN] | 0.05 (≈ 0.133 µM) | 0.2 (≈ 0.533 µM) | 0.2 (≈ 0.533 µM) | 85 (≈ 226 µM) | 0.2 (≈ 0.533 µM) | 0.05 (≈ 0.133 µM) | 0.05 (≈ 0.133 µM) | 0.1 (≈ 0.266 µM) | 0.1 (≈ 0.266 µM) | 0.05 (≈ 0.133 µM) | 0.8 (≈ 2.13 µM) | 0.1 (≈ 0.266 µM) | – | 1.6 (≈ 4.26 µM) | 0.4 (≈ 1.07 µM) | 0.8 (≈ 2.13 µM) | 0.4 (≈ 1.07 µM) | – | 0.4 (≈ 1.07 µM) | –
7 | C[C@@H]1CN(c2c(F)c(N)c3c(=O)c(C(=O)O)cn(C4CC4)c3c2F)C[C@H](C)N1 [SPARFLOXACIN] | – | – | – | 370 (≈ 943 µM) | – | – | – | – | – | – | – | – | 18 | 6.3 (≈ 16.1 µM) | 1.6 (≈ 4.08 µM) | 0.4 (≈ 1.02 µM) | 0.2 (≈ 0.51 µM) | 28 | 0.4 (≈ 1.02 µM) | –
